Tests used:
[1] = tested on: pooled female rat microsomes; experiment: Glucuronidation incubation in permeabilized rat microsomes; assay type: in vitro ADME
Procedure, shortened: (§1)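 Pooled liver microsomes (human for line 1, female rat for line 2), permeabilized with 25 µg/mL alamethicin at 0.25 mg/mL protein in 0.1 M phosphate pH 7.4, 50 mM Tris-HCl, 10 mM MgCl₂. Test compound at 5,000 ng/mL; started with […]. Sampled at 0 and 60 min, quenched in acetonitrile, run in triplicate. LC-MS/MS read parent and the 639.5>433.5 glucuronide channel.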

[2] = Stability of VX-970 in human plasma; assay type: in vitro ADME
Procedure, shortened: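 Test compound was spiked into human plasma at QC levels of 5, 150 and 4000 ng/mL, in triplicate. Long-term stability: 8 months at -80 °C, read against freshly prepared standard curves. Freeze/thaw: 3 cycles, frozen at -80 °C and thawed on separate days, compared with fresh samples. Bench stability: 4 h at room temperature. Quantitation was by LC-MS/MS with deuterated internal standard.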

[3] = assay type: in vitro ADME; settings: bile spiked human plasma, room temperature 4 h
Procedure, shortened: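 Bile from treated animals, containing the direct glucuronide, was spiked into human plasma. Parent compound was quantitated by LC-MS/MS before and after 4 h at room temperature. Bile was also spiked into phosphate buffers at pH 5, 6, 7, 8 and 9 with the same 4 h room-temperature hold. The glucuronide was monitored via the 639.5>433.5 channel.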

[4] = tested on: pooled human liver microsomes; experiment: Glucuronidation incubation in permeabilized human microsomes; assay type: in vitro ADME
Procedure, shortened: as §1

[5] = Stability of VX-970 in stock solution; assay type: physicochemical
[6] = Plasma pharmacokinetics in a patient after IV infusion of VX-970; assay type: in vivo, human
Procedure, shortened: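 One patient received a 1 h IV infusion at 60 mg/m², with blood sampled from 0 to 72 h. Plasma (50 µL) was spiked with deuterated internal standard, precipitated with acetonitrile, diluted with water and run by positive-ESI MRM LC-MS/MS. Calibration spanned 3–5000 ng/mL, and the glucuronide channel was also monitored. PK parameters were derived non-compartmentally.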

[7] = one patient, 1 h IV infusion 60 mg/m^2, non-compartmental

CNCc1ccc(-c2cc(-c3nc(-c4ccc(S(=O)(=O)C(C)C)cc4)cnc3N)on2)cc1 [VX-970]
Metabolite in the 639.3>433.5 m/z glucuronide channel ([1]; rat microsome incubation of VX-970): No metabolite was observed
Drug remaining in the incubation mixture ([1]; rat microsomes 0.25 mg/mL, 5,000 ng/mL VX-970, UDPGA, 60 min): 87.5%
recovery at 8 months ([2]; human, plasma): 92.2 to 100%
Stability (%) ([2]; plasma 3 freeze-thaw cycles, −80 °C, QCH 4000 ng/mL): 98.1%
Stability (%) ([2]; plasma 3 freeze-thaw cycles, −80 °C, QCL 5 ng/mL): 98.1%
Stability (%) ([2]; plasma 3 freeze-thaw cycles, −80 °C, QCM 150 ng/mL): 99.6%
Stability (%) ([2]; plasma 8 months, −80 °C, QCH 4000 ng/mL): 96.2%
Stability (%) ([2]; plasma 8 months, −80 °C, QCL 5 ng/mL): 92.2%
Stability (%) ([2]; plasma 8 months, −80 °C, QCM 150 ng/mL): 100.1%
Stability (%) ([2]; plasma 4 h, ambient temp., QCH 4000 ng/mL): 100.2%
Stability (%) ([2]; plasma 4 h, ambient temp., QCL 5 ng/mL): 96.2%
Stability (%) ([2]; plasma 4 h, ambient temp., QCM 150 ng/mL): 96.0%
VX-970 concentrations in bile spiked plasma, % stable [3]: 96.5%
Drug remaining in the incubation mixture ([4]; human microsomes 0.25 mg/mL, 5,000 ng/mL VX-970, UDPGA, 60 min): 99.9%
Glucuronidation ([4]; permeabilized human microsomes, 5,000 ng/mL VX-970, 60 min): no glucuronidation
Stability (%) ([5]; stock solution 8 months, −80 °C, 100,000 ng/mL): 95.7%
Stability (%) ([5]; stock solution 6 h, ambient temp, 100,000 ng/mL): 96.7%
AUC(0-inf) ([6]; human, plasma, iv, 60 mg/m^2): 2500 ng·h/mL
AUC(0-t) ([6]; human, plasma, iv, 60 mg/m^2): 2430 ng·h/mL
Cmax ([6]; human, plasma, iv, 60 mg/m^2): 343 ng/mL
half-life ([6]; human, plasma, iv, 60 mg/m^2): 14 h
Cl [6, 7]: 24.0 L/h/m^2
Vss [6, 7]: 386 L/m^2

From article PMC5632222 (Journal of pharmaceutical and biomedical analysis, 2017)
